Results on seven molecules are retold here after ChEMBL document CHEMBL1795208 (J Med Chem, 2011).

Calls of active or inactive are those of the source. The calls are words filed in the database; no cut-off is given here.

Experiment [1] relates to SK-BR-3. Nature of the experiment: Ratio of novobiocin IC50 to compound IC50 for human SKBR3 cells expressing HER2. In kind it is functional.
Experiment [2] deals with SK-BR-3. Nature of the experiment: Antiproliferative activity against human SKBR3 cells expressing HER2 after 72 hrs by MTS/PMS assay. Conditions: SK-BR-3, 72 h. The experiment is classed as functional, cell-based. Summed up:
(§1)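 Cells kept in Advanced DMEM/F12 (1:1) with non-essential amino acids, 2 mM L-glutamine, penicillin, streptomycin and 10% FBS at 37 °C, 5% CO2. Seeded at 2000/well, attached overnight. Compound added in DMSO across a concentration range (1% DMSO final) for 72 h. Viable cells read by MTS/PMS and normalized to 1% DMSO controls (100%). IC50 taken from separate triplicate experiments.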

Experiment [3] deals with MCF7. Nature of the experiment: Antiproliferative activity against human MCF7 cells expressing estrogen receptor after 72 hrs by MTS/PMS assay. In kind it is functional, cell-based. Particulars: MCF7, 72 h. The gist of the method:
as §1

A short description of experiment [4]: Antiproliferative activity against human androgen-independent PC3MM2 cells after 72 hrs by MTS/PMS assay. Conditions: PC3MM2, 72 h. In kind it is functional, cell-based. Summed up: as §1
The target of experiment [5] is T1, Heat shock protein HSP90 (Homo sapiens) (UniProt P07900+P08238). Nature of the experiment: Inhibition of Hsp90 in human MCF7 cells assessed as Her2 degradation after 24 hrs by Western blot analysis. In kind it is cell-based. The gist of the method: (§2)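 MCF-7 cells grown as for proliferation and treated with compound at various concentrations, GDA, or DMSO vehicle (1% DMSO final) for 24 h. Lysed in RIPA with 1 mM PMSF, 2 mM orthovanadate and protease inhibitors on ice for 1 h, then clarified at 14000g. Protein measured by BCA. 20 µg run reducing, transferred to nitrocellulose and probed with specific antibodies.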
(Immunoblotting shows a protein as a band on a membrane.)

Experiment [6] addresses T1, Heat shock protein HSP90 (Homo sapiens). Nature of the experiment: Inhibition of Hsp90 in human MCF7 cells assessed as Akt degradation after 24 hrs by Western blot analysis. In kind it is cell-based. Summed up:
as §2

Experiment [7] shares this target. Nature of the experiment: Inhibition of Hsp90 in human MCF7 cells assessed as Raf1 degradation after 24 hrs by Western blot analysis. The experiment is classed as cell-based. The gist of the method:
as §2

Experiment [8] has the same target. Nature of the experiment: Inhibition of Hsp90 in human MCF7 cells assessed as Her2 degradation at IC50 concentration after 24 hrs by Western blot analysis. The experiment is classed as cell-based.
For experiment [9] the target is unchanged. Nature of the experiment: Inhibition of Hsp90 in human MCF7 cells assessed as Akt degradation at IC50 concentration after 24 hrs by Western blot analysis. The experiment is classed as cell-based.
Experiment [10] has the same target. Nature of the experiment: Inhibition of Hsp90 in human MCF7 cells assessed as Raf1 degradation at IC50 concentration after 24 hrs by Western blot analysis. The experiment is classed as cell-based.
A short description of experiment [11]: Antiproliferative activity against human androgen-dependent LNCaP-LN3 cells after 72 hrs by MTS/PMS assay. The experiment is classed as functional, cell-based. Particulars: LNCaP-LN3, 72 h. The gist of the method:
as §1

In experiment [12] the test system is B16-F10. Nature of the experiment: Antiproliferative activity against mouse B16F10 cells after 72 hrs by MTS/PMS assay. In kind it is functional, cell-based. Conditions: B16-F10, 72 h. The gist of the method:
as §1

Experiment [13] concerns SK-MEL-28. Nature of the experiment: Antiproliferative activity against human SK-MEL-28 cells after 72 hrs by MTS/PMS assay. The experiment is classed as functional, cell-based. Particulars: SK-MEL-28, 72 h. Summed up:
as §1

The nature of experiment [14]: Antiproliferative activity against human MDA1986 cells after 72 hrs by MTS/PMS assay. The experiment is classed as functional, cell-based. Conditions: MDA1986, 72 h. Summed up:
as §1

The nature of experiment [15]: Antiproliferative activity against human JMAR cells after 72 hrs by MTS/PMS assay. In kind it is functional, cell-based. Summed up:
as §1

For the molecule `COc1cccc(-c2cc(C(=O)Nc3cc4cc(OC)c(O[C@@H]5OC[C@@H]6OC(=O)O[C@H]56)c(C)c4oc3=O)ccc2OC)c1`, the “Ratio IC50” value in [1] is given as 500.
The term IC50 denotes the concentration needed to halve the response being measured. `COc1cccc(-c2cc(C(=O)Nc3cc4ccc(O[C@H]5OCC[C@@H](O)[C@H]5O)c(OC)c4oc3=O)ccc2OC)c1`: the IC50 is 11.1 µM in [2] and 10.8 µM in experiment [3]. Besides, the “Ratio IC50” value in [1] was 500.
As for `COc1cc2cc(NC(=O)c3ccc(OC(C)=O)c(CC=C(C)C)c3)c(=O)oc2c(C)c1OCCCN(C)C`, the values for the IC50 in experiment [2], in experiment [3] and in experiment [4] were 0.36 µM, 0.7 µM and 1.46 µM, respectively. For the same molecule, the inhibition result in experiment [5], in experiment [6] and in [7] was “Dose-dependent effect” throughout. The inhibition result in experiment [8], in experiment [9] and in experiment [10] was “Active” throughout.
On to `COc1cc2cc(NC(=O)c3ccc(O)c(CC=C(C)C)c3)c(=O)oc2c(C)c1OC1CCN(C)CC1`, for which the IC50 was found to be 0.42 µM in experiment [2], 0.54 µM in [3] and 2.26 µM in experiment [4]. Besides, the inhibition result in [5], in experiment [6] and in [7] was “Dose-dependent effect” in each case. Also, the inhibition result in experiment [8], in experiment [9] and in experiment [10] was “Active” throughout.
For `COc1cccc(-c2cc(C(=O)Nc3cc4ccc(OC5CNC[C@@H](O)[C@H]5O)c(OC)c4oc3=O)ccc2OC)c1` (stereo partly specified), the IC50 worked out at 8.98 µM in experiment [2]; 10.2 µM in experiment [3]; 12.2 µM in experiment [11]; 14.4 µM in [4]; 11.8 µM in experiment [12]; 11.4 µM in [13]. The values for the IC50 in [14] and in experiment [15] were 21.7 µM and 11.6 µM, respectively.
For `COc1cccc(-c2cc(C(=O)Nc3cc4ccc(OC5C=CCNC5)c(OC)c4oc3=O)ccc2OC)c1` (stereo unspecified), the IC50 was 3.07 µM in [2]; 1.43 µM in experiment [3]; 6.45 µM in experiment [11]; 4.88 µM in experiment [4]; 3.41 µM in [12]; 5.49 µM in experiment [13]. Moreover, the values for the IC50 in experiment [14] and in experiment [15] were 5.97 µM and 6.71 µM, respectively.
For `COc1cccc(-c2cc(C(=O)Nc3cc4cc(OC)c(OC5C=CCNC5)c(C)c4oc3=O)ccc2OC)c1` (stereo unspecified), the IC50 in [2] was 1.21 µM; in experiment [3], 1.68 µM; in experiment [11], 5.4 µM; in experiment [4], 3.57 µM; in experiment [12], 2.86 µM; in [13] it was 5.41 µM. Moreover, the IC50 in experiment [14] worked out at 5.9 µM; in [15] it was 11.6 µM.
